According to ChEMBL document CHEMBL1255396, “Trailing or paradoxical growth of Candida albicans when exposed to caspofungin is not associated with microsatellite genotypes” (2010):
In brackets after ≈: the same amount, converted by molar mass.

Key:
Type in all cases: functional
Candida albicans [1] = assay: Antimicrobial activity against Candida albicans isolate 25 after 48 hrs by Etest method; details: isolate 25, 48 h
In short: (§1)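 Caspofungin agar-diffusion Etest strips on clinical isolates from four Marseille teaching hospitals, each from a different patient. Run in duplicate and read after 48 h at 30°C. QC strains were C. krusei ATCC 6258 and C. parapsilosis ATCC 22019. Trailing, paradoxical growth and clear endpoints were scored from growth relative to the MIC.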

Candida albicans [2] = assay: Antimicrobial activity against Candida albicans isolate 3 after 48 hrs by broth microdilution assay; details: isolate 3, 48 h
In short: (§2)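 Sensititre YeastOne caspofungin broth microdilution, which follows the CLSI method but uses alamarBlue readout in RPMI 1640 with 2% glucose. Done in duplicate and read after 48 h at 30°C. QC strains were C. krusei ATCC 6258 and C. parapsilosis ATCC 22019. Isolates were from different patients and wards in four Marseille hospitals.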

Candida albicans [3] = assay: Antimicrobial activity against Candida albicans isolate 21 after 48 hrs by Etest method; details: isolate 21, 48 h; in short: as §1
Candida albicans [4] = assay: Antimicrobial activity against Candida albicans isolate 8 after 48 hrs by broth microdilution assay; details: isolate 8, 48 h; in short: as §2
Candida albicans [5] = assay: Antimicrobial activity against Candida albicans isolate 9 after 48 hrs by Etest method; details: isolate 9, 48 h
In short: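 Caspofungin Etest strip (agar diffusion) applied per manufacturer to a clinical isolate. Plates read after 48 h at 30°C. Testing done in duplicate. QC strains: C. krusei ATCC 6258 and C. parapsilosis ATCC 22019. Paradoxical growth and trailing were scored as separate endpoint phenotypes.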

Candida albicans [6] = assay: Antimicrobial activity against Candida albicans isolate 5 after 48 hrs by broth microdilution assay; details: isolate 5, 48 h; in short: as §2
Candida albicans [7] = assay: Antimicrobial activity against Candida albicans isolate 20 after 48 hrs by Etest method; details: isolate 20, 48 h; in short: as §1
Candida albicans [8] = assay: Antimicrobial activity against Candida albicans isolate 14 after 48 hrs by Etest method; details: isolate 14, 48 h; in short: as §1
Candida albicans [9] = assay: Antimicrobial activity against Candida albicans isolate 7 after 48 hrs by broth microdilution assay; details: isolate 7, 48 h; in short: as §2
Candida albicans [10] = assay: Antimicrobial activity against Candida albicans isolate 23 after 48 hrs by Etest method; details: isolate 23, 48 h; in short: as §1
Candida albicans [11] = assay: Antimicrobial activity against Candida albicans isolate 21 after 48 hrs by broth microdilution assay; details: isolate 21, 48 h; in short: as §2
Candida albicans [12] = assay: Antimicrobial activity against Candida albicans isolate 3 after 48 hrs by Etest method; details: isolate 3, 48 h; in short: as §1
Candida albicans [13] = assay: Antimicrobial activity against Candida albicans isolate 16 after 48 hrs by broth microdilution assay; details: isolate 16, 48 h; in short: as §2
Candida albicans [14] = assay: Antimicrobial activity against Candida albicans isolate 2 after 48 hrs by broth microdilution assay; details: isolate 2, 48 h; in short: as §2
Candida albicans [15] = assay: Antimicrobial activity against Candida albicans isolate 15 after 48 hrs by broth microdilution assay; details: isolate 15, 48 h; in short: as §2
Candida albicans [16] = assay: Antimicrobial activity against Candida albicans isolate 15 after 48 hrs by Etest method; details: isolate 15, 48 h; in short: as §1
Candida albicans [17] = assay: Antimicrobial activity against Candida albicans isolate 1 after 48 hrs by Etest method; details: isolate 1, 48 h; in short: as §1
Candida albicans [18] = assay: Antimicrobial activity against Candida albicans isolate 19 after 48 hrs by broth microdilution assay; details: isolate 19, 48 h; in short: as §2
Candida albicans [19] = assay: Antimicrobial activity against Candida albicans isolate 25 after 48 hrs by broth microdilution assay; details: isolate 25, 48 h; in short: as §2
Candida albicans [20] = assay: Antimicrobial activity against Candida albicans isolate 18 after 48 hrs by Etest method; details: isolate 18, 48 h; in short: as §1
Candida albicans [21] = assay: Antimicrobial activity against Candida albicans isolate 7 after 48 hrs by Etest method; details: isolate 7, 48 h; in short: as §1
Candida albicans [22] = assay: Antimicrobial activity against Candida albicans isolate 19 after 48 hrs by Etest method; details: isolate 19, 48 h; in short: as §1
Candida albicans [23] = assay: Antimicrobial activity against Candida albicans isolate 22 after 48 hrs by broth microdilution assay; details: isolate 22, 48 h; in short: as §2
Candida albicans [24] = assay: Antimicrobial activity against Candida albicans isolate 8 after 48 hrs by Etest method; details: isolate 8, 48 h; in short: as §1
Candida albicans [25] = assay: Antimicrobial activity against Candida albicans isolate 6 after 48 hrs by Etest method; details: isolate 6, 48 h; in short: as §1
Candida albicans [26] = assay: Antimicrobial activity against Candida albicans isolate 11 after 48 hrs by Etest method; details: isolate 11, 48 h; in short: as §1
Candida albicans [27] = assay: Antimicrobial activity against Candida albicans isolate 24 after 48 hrs by Etest method; details: isolate 24, 48 h; in short: as §1
Candida albicans [28] = assay: Antimicrobial activity against Candida albicans isolate 2 after 48 hrs by Etest method; details: isolate 2, 48 h; in short: as §1
Candida albicans [29] = assay: Antimicrobial activity against Candida albicans isolate 23 after 48 hrs by broth microdilution assay; details: isolate 23, 48 h; in short: as §2
Candida albicans [30] = assay: Antimicrobial activity against Candida albicans isolate 12 after 48 hrs by Etest method; details: isolate 12, 48 h; in short: as §1
Candida albicans [31] = assay: Antimicrobial activity against Candida albicans isolate 26 after 48 hrs by Etest method; details: isolate 26, 48 h; in short: as §1
Candida albicans [32] = assay: Antimicrobial activity against Candida albicans isolate 12 after 48 hrs by broth microdilution assay; details: isolate 12, 48 h; in short: as §2
Candida albicans [33] = assay: Antimicrobial activity against Candida albicans isolate 18 after 48 hrs by broth microdilution assay; details: isolate 18, 48 h; in short: as §2
Candida albicans [34] = assay: Antimicrobial activity against Candida albicans isolate 1 after 48 hrs by broth microdilution assay; details: isolate 1, 48 h; in short: as §2
Candida albicans [35] = assay: Antimicrobial activity against Candida albicans isolate 4 after 48 hrs by broth microdilution assay; details: isolate 4, 48 h; in short: as §2
Candida albicans [36] = assay: Antimicrobial activity against Candida albicans isolate 22 after 48 hrs by Etest method; details: isolate 22, 48 h; in short: as §1
Candida albicans [37] = assay: Antimicrobial activity against Candida albicans isolate 4 after 48 hrs by Etest method; details: isolate 4, 48 h; in short: as §1
Candida albicans [38] = assay: Antimicrobial activity against Candida albicans isolate 27 after 48 hrs by broth microdilution assay; details: isolate 27, 48 h; in short: as §2
Candida albicans [39] = assay: Antimicrobial activity against Candida albicans isolate 11 after 48 hrs by broth microdilution assay; details: isolate 11, 48 h; in short: as §2
Candida albicans [40] = assay: Antimicrobial activity against Candida albicans isolate 17 after 48 hrs by broth microdilution assay; details: isolate 17, 48 h; in short: as §2
Candida albicans [41] = assay: Antimicrobial activity against Candida albicans isolate 13 after 48 hrs by broth microdilution assay; details: isolate 13, 48 h; in short: as §2
Candida albicans [42] = assay: Antimicrobial activity against Candida albicans isolate 17 after 48 hrs by Etest method; details: isolate 17, 48 h; in short: as §1
Candida albicans [43] = assay: Antimicrobial activity against Candida albicans isolate 13 after 48 hrs by Etest method; details: isolate 13, 48 h; in short: as §1
Candida albicans [44] = assay: Antimicrobial activity against Candida albicans isolate 6 after 48 hrs by broth microdilution assay; details: isolate 6, 48 h; in short: as §2
Candida albicans [45] = assay: Antimicrobial activity against Candida albicans isolate 27 after 48 hrs by Etest method; details: isolate 27, 48 h; in short: as §1
Candida albicans [46] = assay: Antimicrobial activity against Candida albicans isolate 9 after 48 hrs by broth microdilution assay; details: isolate 9, 48 h
In short: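 Sensititre Yeast One broth microdilution used per manufacturer. It matches the CLSI method except for the alamarBlue read-out and RPMI 1640 with 2% glucose. Read after 48 h at 30°C. Testing done in duplicate. QC strains: C. krusei ATCC 6258 and C. parapsilosis ATCC 22019. Paradoxical growth and trailing were scored separately.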

Candida albicans [47] = assay: Antimicrobial activity against Candida albicans isolate 14 after 48 hrs by broth microdilution assay; details: isolate 14, 48 h; in short: as §2
Candida albicans [48] = assay: Antimicrobial activity against Candida albicans isolate 20 after 48 hrs by broth microdilution assay; details: isolate 20, 48 h; in short: as §2
Candida albicans [49] = assay: Antimicrobial activity against Candida albicans isolate 5 after 48 hrs by Etest method; details: isolate 5, 48 h; in short: as §1
Candida albicans [50] = assay: Antimicrobial activity against Candida albicans isolate 16 after 48 hrs by Etest method; details: isolate 16, 48 h; in short: as §1
Candida albicans [51] = assay: Antimicrobial activity against Candida albicans isolate 24 after 48 hrs by broth microdilution assay; details: isolate 24, 48 h; in short: as §2
Candida albicans [52] = assay: Antimicrobial activity against Candida albicans isolate 26 after 48 hrs by broth microdilution assay; details: isolate 26, 48 h; in short: as §2

SMILES: CC[C@H](C)C[C@H](C)CCCCCCCCC(=O)N[C@H]1C[C@@H](O)[C@@H](NCCN)NC(=O)[C@@H]2[C@@H](O)CCN2C(=O)[C@H]([C@H](O)CCN)NC(=O)[C@H]([C@H](O)[C@@H](O)c2ccc(O)cc2)NC(=O)[C@@H]2C[C@@H](O)CN2C(=O)[C@H]([C@@H](C)O)NC1=O [CASPOFUNGIN]
- MIC (Candida albicans [1]): 0.064 µg/mL (≈ 0.0585 µM)
- MIC (Candida albicans [2]): 0.032 µg/mL (≈ 0.0293 µM)
- MIC (Candida albicans [3]): 0.064 µg/mL (≈ 0.0585 µM)
- MIC (Candida albicans [4]): 0.125 µg/mL (≈ 0.114 µM)
- MIC (Candida albicans [5]): 0.047 µg/mL (≈ 0.043 µM)
- MIC (Candida albicans [6]): 0.064 µg/mL (≈ 0.0585 µM)
- MIC (Candida albicans [7]): 0.032 µg/mL (≈ 0.0293 µM)
- MIC (Candida albicans [8]): 0.032 µg/mL (≈ 0.0293 µM)
- MIC (Candida albicans [9]): 0.064 µg/mL (≈ 0.0585 µM)
- MIC (Candida albicans [10]): 0.064 µg/mL (≈ 0.0585 µM)
- MIC (Candida albicans [11]): 0.064 µg/mL (≈ 0.0585 µM)
- MIC (Candida albicans [12]): 0.032 µg/mL (≈ 0.0293 µM)
- MIC (Candida albicans [13]): 0.032 µg/mL (≈ 0.0293 µM)
- MIC (Candida albicans [14]): 0.032 µg/mL (≈ 0.0293 µM)
- MIC (Candida albicans [15]): 0.016 µg/mL (≈ 0.0146 µM)
- MIC (Candida albicans [16]): 0.016 µg/mL (≈ 0.0146 µM)
- MIC (Candida albicans [17]): 0.008 µg/mL (≈ 0.00732 µM)
- MIC (Candida albicans [18]): 0.75 µg/mL (≈ 0.686 µM)
- MIC (Candida albicans [19]): 0.064 µg/mL (≈ 0.0585 µM)
- MIC (Candida albicans [20]): 0.094 µg/mL (≈ 0.086 µM)
- MIC (Candida albicans [21]): 0.064 µg/mL (≈ 0.0585 µM)
- MIC (Candida albicans [22]): 0.75 µg/mL (≈ 0.686 µM)
- MIC (Candida albicans [23]): 0.125 µg/mL (≈ 0.114 µM)
- MIC (Candida albicans [24]): 0.125 µg/mL (≈ 0.114 µM)
- MIC (Candida albicans [25]): 0.125 µg/mL (≈ 0.114 µM)
- MIC (Candida albicans [26]): 0.094 µg/mL (≈ 0.086 µM)
- MIC (Candida albicans [27]): 0.064 µg/mL (≈ 0.0585 µM)
- MIC (Candida albicans [28]): 0.032 µg/mL (≈ 0.0293 µM)
- MIC (Candida albicans [29]): 0.064 µg/mL (≈ 0.0585 µM)
- MIC (Candida albicans [30]): 0.064 µg/mL (≈ 0.0585 µM)
- MIC (Candida albicans [31]): 0.094 µg/mL (≈ 0.086 µM)
- MIC (Candida albicans [32]): 0.064 µg/mL (≈ 0.0585 µM)
- MIC (Candida albicans [33]): 0.094 µg/mL (≈ 0.086 µM)
- MIC (Candida albicans [34]): 0.008 µg/mL (≈ 0.00732 µM)
- MIC (Candida albicans [35]): 0.032 µg/mL (≈ 0.0293 µM)
- MIC (Candida albicans [36]): 0.125 µg/mL (≈ 0.114 µM)
- MIC (Candida albicans [37]): 0.032 µg/mL (≈ 0.0293 µM)
- MIC (Candida albicans [38]): 0.047 µg/mL (≈ 0.043 µM)
- MIC (Candida albicans [39]): 0.094 µg/mL (≈ 0.086 µM)
- MIC (Candida albicans [40]): 0.125 µg/mL (≈ 0.114 µM)
- MIC (Candida albicans [41]): 0.023 µg/mL (≈ 0.021 µM)
- MIC (Candida albicans [42]): 0.125 µg/mL (≈ 0.114 µM)
- MIC (Candida albicans [43]): 0.023 µg/mL (≈ 0.021 µM)
- MIC (Candida albicans [44]): 0.125 µg/mL (≈ 0.114 µM)
- MIC (Candida albicans [45]): 0.047 µg/mL (≈ 0.043 µM)
- MIC (Candida albicans [46]): 0.047 µg/mL (≈ 0.043 µM)
- MIC (Candida albicans [47]): 0.032 µg/mL (≈ 0.0293 µM)
- MIC (Candida albicans [48]): 0.032 µg/mL (≈ 0.0293 µM)
- MIC (Candida albicans [49]): 0.064 µg/mL (≈ 0.0585 µM)
- MIC (Candida albicans [50]): 0.032 µg/mL (≈ 0.0293 µM)
- MIC (Candida albicans [51]): 0.064 µg/mL (≈ 0.0585 µM)
- MIC (Candida albicans [52]): 0.094 µg/mL (≈ 0.086 µM)
